Published values pooled from the literature.
Each line is one published result; the experiments were not run side by side.
Effect on: cell growth or viability

COc1cc(Nc2nccc(-c3cnn4nc(OC)ccc34)n2)cc(C(F)(F)F)c1 — IC50 (NCI-N87; ATP luminescence): 640 nM
Cc1nnc(C(=O)NC(C)(C)c2nc(C(=O)NCc3ccc(F)cc3)c(O)c(=O)n2C)o1 — IC50 (COS-7; ATP luminescence): 36400 nM
COc1cccc2c1C(=O)c1c(O)c3c(c(O)c1C2=O)C[C@@](O)(C(=O)CO)C[C@@H]3O[C@H]1C[C@H](N)[C@H](O)[C@H](C)O1 — IC50 (ECa-109; MTT; 48 h): 170 nM
CC1=C(O)C(=O)C=C2C1=CC=C1[C@@]2(C)CC[C@@]2(C)[C@@H]3C[C@](C)(C(=O)OCCCCCCO)CC[C@]3(C)CC[C@]12C — IC50 (MGC-803; MTT; 48 h): 390 nM
Cc1ccc(-c2ccc(O)cc2)c(C(=C2C=CC(=O)C=C2)c2ccc(O)cc2)c1C#Cc1ccc(O)cc1 — IC50 (MGC-803; MTT; 48 h): 15000 nM
Cc1ccc(C(=O)N(CCCN)[C@@H](c2nc3cc(Cl)ccc3c(=O)n2Cc2ccccc2)C(C)C)cc1 — IC50 (MM1.S; ATP luminescence; 72 h): 12.6 nM
CC(C)[C@H](N)C(=O)N1CCC[C@H]1B(O)O — IC50 (Kasumi 1; ATP luminescence; 48 h): > 60000 nM
CC(=O)O[C@@]12CO[C@@H]1C[C@H](O)[C@@]1(C)C(=O)[C@H](O)C3=C(C)[C@@H](OC(=O)[C@H](O)[C@@H](NC(=O)OC(C)(C)C)c4ccccc4)C[C@@](O)([C@@H](OC(=O)c4ccccc4)[C@H]21)C3(C)C — IC50 (143B; resazurin; 72 h): 2.9 nM
CC1=C(O)C(=O)C=C2C1=CC=C1[C@@]2(C)CC[C@@]2(C)[C@@H]3C[C@](C)(C(=O)OCCCO)CC[C@]3(C)CC[C@]12C — IC50 (MGC-803; MTT; 48 h): 290 nM
O=c1[nH]c(=O)n([C@H]2C[C@H](O)[C@@H](CO)O2)cc1F — IC50 (FM3A/0; MTT; 72 h): 3.2 nM
CC(C)n1c(/C=C/C(O)CC(O)CC(=O)O)c(-c2ccc(F)cc2)c2ccccc21 (stereo not drawn) — IC50 (SW480; SRB; 72 h): 4.24 µg/mL
C[C@@H]1CCO[C@H]2Cn3cc(C(=O)NCc4ccc(F)cc4F)c(=O)c(O)c3C(=O)N12 — IC50 (COS-7; ATP luminescence): 360000 nM
O=C(Nc1ccc(Cl)cc1)c1ccc([N+](=O)[O-])o1 — IC50 (NCI-H2030; resazurin; 96 h): 1120 nM
CC1=C(O)C(=O)C=C2C1=CC=C1[C@@]2(C)CC[C@@]2(C)[C@@H]3C[C@](C)(C(=O)OCCCOc4ccccc4)CC[C@]3(C)CC[C@]12C — IC50 (MGC-803; MTT; 48 h): 460 nM
CC(=O)O[C@@]12CO[C@@H]1C[C@H](O)[C@@]1(C)C(=O)[C@H](O)C3=C(C)[C@@H](OC(=O)[C@H](O)[C@@H](NC(=O)OC(C)(C)C)c4ccccc4)C[C@@](O)([C@@H](OC(=O)c4ccccc4)[C@H]21)C3(C)C — IC50 (PC-12; MTT): 280 µg/mL
CC1=C(O)C(=O)C=C2C1=CC=C1[C@@]2(C)CC[C@@]2(C)[C@@H]3C[C@](C)(C(=O)OCCCn4ccc5ccccc54)CC[C@]3(C)CC[C@]12C — IC50 (MGC-803; MTT; 48 h): 1090 nM
OCc1ccc2c(c1C#Cc1ccc(O)cc1)C(c1ccc(O)cc1)(c1ccc(O)cc1)c1cc(O)ccc1-2 — IC50 (MGC-803; MTT; 48 h): > 50000 nM
CC1=C(O)C(=O)C=C2C1=CC=C1[C@@]2(C)CC[C@@]2(C)[C@@H]3C[C@](C)(C(=O)OCCO)CC[C@]3(C)CC[C@]12C — IC50 (MGC-803; MTT; 48 h): 370 nM
CCOC(=O)c1[nH]c(Br)c(-c2ccc(SC)cc2)c1Br — IC50 (MDA-MB-435; SRB): 626 nM
COCCCOC(=O)[C@]1(C)CC[C@]2(C)CC[C@]3(C)C4=CC=C5C(=CC(=O)C(O)=C5C)[C@]4(C)CC[C@@]3(C)[C@@H]2C1 — IC50 (MGC-803; MTT; 48 h): 400 nM
CC1(C)CC[C@]2(C(=O)O)CC[C@]3(C)C(=CC[C@@H]4[C@@]5(C)CC[C@H](O)C(C)(C)[C@@H]5CC[C@]43C)[C@@H]2C1 — IC50 (ECa-109; MTT; 48 h): 78200 nM
